Assay outcomes as filed in PubChem BioAssay.
The full list was thinned out, with hits kept by preference.
CHOP inhibitor: blocks CHOP induction under ER stress; CHO-K1 CHOP-promoter luciferase, tunicamycin-induced, 15-18 h; inhibition, % at 10 µM; actives 3.8% (n = 220,000);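 active = compounds that reduced the stress-induced luciferase reporter signal by more than about 70% of percent inhibition, limit read from the data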;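 also: 0% = tunicamycin plus vehicle and 100% = wells without tunicamycin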
A1 inh: inhibitors of the anti-apoptotic protein A1, read as caspase activation | MEF A1-2A-BIM cells, Caspase-Glo 3/7 luminescence, 3 h; percent of clofoctol response, vehicle zero | caspase activation, % (concentration not given with the values) | actives 0.066% (n = 330,000);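 active = over half of replicate activation scores above 10%, or exactly half above 10 with the replicate mean above 10; inconclusive = replicate mean below 10 yet half the replicates above 10; inactive = over half of replicates below 10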
UPR XBP1 act: activators of adaptive arm of unfolded protein response (XBP1); CHO-XBP1 luciferase reporter, IRE1-XBP1 UPR activation, luminescence; percent of tunicamycin response, DMSO as zero; AID 463104; activation, % at 20 µM; actives 0.33% (n = 330,000);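 active = versus positive control, 20 µM dose yields 30% or more activation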;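 also: 100% = tunicamycin at 10 µg/mL and 0% = DMSO only wells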
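Signal: luciferase luminescence; Assay system: CHO-XBP1 luciferase reporter cells; Amount: one thousand reporter cells per well; Dosing: 20 µM single concentration, DMSO 1%; Benchmarks: high control tunicamycin 10 µg/mL final, low control DMSO vehicle only; Schedule: 6 h compound exposure at 37 °C, 5% CO2; Evaluation: percent activation relative to tunicamycin reference.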
UPR CHOP act: activators of apoptotic arm of unfolded protein response (CHOP) | CHO-CHOP luciferase reporter, UPR activation, luminescence; percent of tunicamycin response over DMSO baseline | activation, % at 10 µM | actives 0.34% (n = 330,000);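 active = at 10 µM dose, activation of 40% or more, normalized to positive control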;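 also: 100% = tunicamycin at 10 µg/mL and 0% = DMSO alone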
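Assay system: CHO-CHOP cells, stable luciferase reporter of PERK-eIF2a-CHOP signalling / Buffer or medium: F12 plus 10% serum / Compound dosing: one dose, 10 µM in 0.5% DMSO / Times: 6 h compound treatment, 37 °C / Technique: luciferase luminescence / Read-out: % reporter activation, DMSO baseline versus tunicamycin full activation / Benchmarks: tunicamycin and DMSO controls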
Starred values were filed as active, the others as inactive; ? = inconclusive; nt = no result given.

SMILES	CHOP inhibitor	A1 inh	UPR XBP1 act	UPR CHOP act
O=S(=O)(c1ccc(Br)cc1)c1nc(-c2ccco2)oc1NCCCn1ccnc1	nt	nt	-1	-1
O=S(=O)(c1ccccc1)N1CCN=C1SCc1ccc(Cl)c(Cl)c1	72*	0	3	1
O=C(CNCC1CCCCC1)Nc1ccc(OC(F)(F)F)cc1	91*	0	1	-1
COCCCN1CN(S(=O)(=O)c2ccc(Cl)cc2)c2nc3ccccc3nc21	93*	0	-2	-1
O=C(Nc1ccc(Cl)cc1)Nc1nnc(-c2ccncc2)s1	87*	1	nt	nt
COc1ccc(/C=C/C(=O)c2cccc(-n3cnnn3)c2)cc1O	nt	-1	3	12
O=C1NN(c2ccccc2)C(=O)/C1=C\c1ccccc1	nt	-1	-5	-1
CCc1ccc(OCCCC(=O)NCc2ccccc2)cc1	3	0	-3	-1
COc1ccc(S(=O)(=O)n2nc(OC(=O)C3CCCCC3)cc2N)cc1	74*	0	2	-1
Cc1ccc(S(=O)(=O)Nc2ccc(-c3nc4ccc(C)cc4s3)cc2)cc1	87*	0	-1	6
CSc1ccc(S(=O)(=O)NC2CCCCCC2)cc1	78*	0	-5	-1
COc1ccc(-c2cc(C3CCN(CC(O)C(F)(F)F)CC3)[nH]n2)cc1 (stereo not drawn)	nt	1	-1	2
Nc1nc(Nc2ccc(Cl)cc2)nc(NCc2ccco2)c1[N+](=O)[O-]	86*	0	20	9
NC(=O)NC(=O)COC(=O)c1ccc(Cl)c(S(=O)(=O)N(Cc2ccccc2)c2ccc(Cl)cc2)c1	-37	0	1	-2
O=C(CNS(=O)(=O)c1ccc(F)cc1)N1CCN(c2ccccc2)CC1	80*	0	-3	3
Cc1cccc(NC(=O)c2nc[nH]c2C(=O)N[C@@H](CC(C)C)C(=O)OCc2ccccc2)c1	45	0	3	1
COc1ccc(CCn2c(O)c(C=Nc3cccc(F)c3)c(=O)[nH]c2=O)cc1OC	80*	0	0	-1
O=C(O)c1cc2c(N3CCC(Cc4ccccc4)CC3)ncnc2s1	-3	1	0	0
Cc1cc(-c2onc(C)c2C(=O)N/N=C/c2ccccc2)no1	11	-1	1	-1
O=Cc1ccc(-c2ccc(C(=O)O)cc2)o1	-15	1	-1	3
CCCSc1nc2c(cnn2-c2ccc(F)cc2)c(=O)[nH]1	79*	1	5	-1
C[C@H](NC(N)=O)C(=O)Nc1ccc(N2CCOCC2)c(S(=O)(=O)Nc2ccc(Cl)cc2)c1	nt	nt	-1	1
CC(C)(C)c1cnnn1-c1ccc(C=O)cc1	-12	0	1	2
O=C(Nc1ccc(S(=O)(=O)NCc2ccccc2)cc1)Nc1ccc2c(c1)OCO2	84*	0	0	2
Cc1ccccc1OCc1nnc(SCC(=O)Nc2ccc3nc(SCC(=O)NC(C)(C)C)sc3c2)n1C	73*	1	-8	-3
SMILES	CHOP inhibitor	A1 inh	UPR XBP1 act	UPR CHOP act
CCOC(=O)c1c(C)nc2c(c1-c1cc(OC)ccc1OC)C(=O)c1ccccc1-2	-26	0	6	-1
O=C(COC(=O)CC12CC3CC(CC(C3)C1)C2)Nc1ncc(Cl)cc1Cl	77*	0	-1	2
C(=N\Nc1nc(N2CCCCCC2)nc(N2CCCCCC2)n1)/c1ccccc1	42	2	1	0
CC(OC(=O)c1ccc2c(c1)OCCO2)C(=O)NC1CCCCC1C (stereo not drawn)	nt	1	0	0
O=C(CSc1nc2ccccc2nc1N1CCCCC1)Nc1ccc(F)cc1	nt	0	-3	2
CCc1ccc(CNC(=O)c2cc3c(C)nc4ccccc4c3o2)cc1	80*	0	4	5
COc1cc(O)c(CC=C(C)C)c(O)c1C(=O)CCc1ccc(O)cc1	89*	-1	4	4
CC(C)(C)NC(=O)NC(=O)CSc1cccc(C(F)(F)F)c1	90*	0	-2	-2
CCC(=O)Nc1ccc(NC(=O)CSc2nnc(-c3ccco3)n2CC)cc1	nt	0	-1	1
Cc1ccc(NC(=O)c2cc(N3C(=O)C=CC3=O)ccc2Cl)cc1C	104*	0	-3	0
Cc1ccc2nc(NC(=O)CCNS(=O)(=O)c3cccs3)sc2c1	73*	0	0	-1
OC(COc1ccccc1)CN1CCN(C(c2ccccc2)c2ccccc2)CC1 (stereo not drawn)	nt	0	-5	-1
Cc1ccc(C)c(NC(=S)N2CCC(NC(=O)c3ccco3)CC2)c1	nt	0	0	2
CC(=O)c1ccc(OCC(=O)N(C)CC(=O)Nc2ccc(N3CCOCC3)cc2)cc1	nt	0	-3	-3
CC(C)c1ccc(N=Cc2c(O)c3ccccc3oc2=O)cc1	nt	0	13	9
COc1ccc(NC(=O)CSc2ncccc2C(=O)OC(C)C)cc1OC	71*	-1	1	3
O=C1CC(c2ccccc2Cl)c2c(sc3c(=O)[nH]c(CCl)nc23)N1 (stereo not drawn)	-3	1	-2	1
COc1ccc(C(=O)Nc2ccnn2C2CCN(C(C)CSC)CC2)cc1 (stereo not drawn)	nt	-2	0	2
COc1ccc(CCNC(=O)C(=O)NCCC2CCCCN2S(=O)(=O)c2ccccc2)cc1 (stereo not drawn)	nt	-1	0	7
O=c1cc(CN2CCN(c3ccccc3F)CC2)c2cc(O)c(-c3ccccc3)cc2o1	-12	0	2	5
CC(C)Cc1nnc(NC(=O)CCC(=O)N2CCN(c3ccc(Cl)cc3)CC2)s1	nt	-1	-5	1
CCCCc1nc2cc(C(=O)NCCc3c(C)n[nH]c3C)ccc2o1	nt	1	0	1
O=C(CNCC1CCCO1)Nc1ccccc1N1CCOCC1 (stereo not drawn)	-5	1	0	0
Cc1ccc(-n2ncc3c(=O)n(-c4ccc(C)c(C)c4)c(C)nc32)cc1	73*	0	1	1
Cc1ccc2nc(NC(=O)CCNS(=O)(=O)c3ccc(Br)s3)sc2c1	71*	0	-1	2
CCC(C)C(NC(=O)C1CCC(C)CC1)C(=O)Nc1cc(OC)ccc1OC (stereo not drawn)	82*	0	-2	0
CCCNC(=O)C(Cc1cccc(C#N)c1)NC(=O)c1cccc([N+](=O)[O-])c1 (stereo not drawn)	nt	1	-2	3
C/C(=N/NC(=O)CNc1ccc(Cl)cc1C)c1ccc(C)cc1	87*	0	1	-2
